Converted amounts (≈) assume the structure as drawn. The source made the active and inactive calls. No cut-off for these calls is given here.
Assays:
Assay type in all cases: functional
Sperm = experiment: (§1) Spermicidal activity in liquefied human semen assessed as drug level required to kill 100% sperm in 20 seconds
Candida albicans [1] = experiment: Antifungal activity against Candida albicans after 48 hrs by broth microdilution technique
Cryptococcus neoformans = experiment: Antifungal activity against Cryptococcus neoformans after 48 hrs by broth microdilution technique
Sporothrix schenckii = experiment: Antifungal activity against Sporothrix schenckii after 48 hrs by broth microdilution technique
[2] = system: Trichophyton mentagrophytes; experiment: Antifungal activity against Trichophyton mentagrophytes after 48 hrs by broth microdilution technique
Aspergillus fumigatus = experiment: Antifungal activity against Aspergillus fumigatus after 48 hrs by broth microdilution technique
Candida parapsilosis [3] = experiment: (§2) Antifungal activity against Candida parapsilosis ATCC 22019 after 48 hrs by broth microdilution technique; details: for MIC: Lodderomyces parapsilosis, ATCC 22019, 48 h
[4] = as §1
Trichomonas vaginalis = experiment: Antitrichomonas activity against Trichomonas vaginalis after 48 hrs by trypan blue staining
In short: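 Trichomonas vaginalis was grown in TYM medium and used in log phase, one day after routine subculture. Compounds in DMSO stock were serially diluted in TYM medium, with DMSO/TYM as vehicle control. Wells received 5 × 10³ trophozoites and were incubated anaerobically at 37 °C. Viability was scored daily by trypan blue and cell counts, and MIC was read at 48 h. Finer dilutions were then retested, and the final MIC was taken from a concentration versus viable-trophozoite-number curve.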

Candida albicans [5] = experiment: Antifungal activity against Candida albicans MTCC 183 after 48 hrs by broth microdilution technique; details: MTCC 183, 48 h
Candida albicans [6] = experiment: Antifungal activity against Candida albicans MTCC 1346 after 48 hrs by broth microdilution technique; details: MTCC 1346, 48 h
Candida albicans [7] = experiment: Antifungal activity against Candida albicans ATCC 10231 after 48 hrs by broth microdilution technique; details: ATCC 10231, 48 h
Pichia kudriavzevii = experiment: Antifungal activity against Candida krusei ATCC 6258 after 48 hrs by broth microdilution technique; details: ATCC 6258, 48 h
Candida parapsilosis [8] = experiment: as §2; details: Lodderomyces parapsilosis, ATCC 22019, 48 h
Candida albicans [9] = experiment: Antifungal activity against Candida albicans ATCC 10453 after 48 hrs by broth microdilution technique; details: ATCC 10453, 48 h
Candida albicans [10] = experiment: Antifungal activity against Candida albicans ATCC 6019 after 48 hrs by broth microdilution technique; details: ATCC 6019, 48 h
Candida albicans [11] = experiment: Antifungal activity against Candida albicans ATCC 66027 after 48 hrs by broth microdilution technique; details: ATCC 66027, 48 h

SMILES	Activity (Sperm)	Activity (Candida albicans [1])	Activity (Cryptococcus neoformans)	Activity (Sporothrix schenckii)	MIC [2] [mg/L]	Activity (Aspergillus fumigatus)	MIC (Candida parapsilosis [3]) [mg/L]	MEC [4] [%]	MIC (Candida albicans [1]) [mg/L]	MIC (Cryptococcus neoformans) [mg/L]	MIC (Sporothrix schenckii) [mg/L]	MIC (Aspergillus fumigatus) [mg/L]	MIC (Trichomonas vaginalis) [mg/L]	Activity [2]	Activity (Candida parapsilosis [3])	other results
CN(CCC(Oc1ccc(C(F)(F)F)cc1)c1ccccc1)C(=S)SCC(O)CN1CCCCC1 (configuration not stated)	inactive	inactive	inactive	inactive	50 (≈ 94.9 µM)	inactive	50 (≈ 94.9 µM)	–	–	–	–	–	–	–	–	–
CN(CCC(Oc1ccc(C(F)(F)F)cc1)c1ccccc1)C(=S)SCCCl (configuration not stated)	–	–	–	–	12.5 (≈ 27.9 µM)	–	25 (≈ 55.8 µM)	1	50 (≈ 112 µM)	50 (≈ 112 µM)	25 (≈ 55.8 µM)	50 (≈ 112 µM)	> 200	–	–	–
OC(Cn1cncn1)(Cn1cncn1)c1ccc(F)cc1F [FLUCONAZOLE]	–	–	–	–	–	–	–	–	0.5 (≈ 1.63 µM)	–	–	–	–	–	–	MIC (Candida albicans [5]): 0.5 mg/L (≈ 1.63 µM); MIC (Candida albicans [6]): 2 mg/L (≈ 6.53 µM); MIC (Candida albicans [7]): 1 mg/L (≈ 3.27 µM); MIC (Pichia kudriavzevii): 4 mg/L (≈ 13.1 µM); MIC (Candida parapsilosis [8]): 1 mg/L (≈ 3.27 µM); MIC (Candida albicans [9]): 1 mg/L (≈ 3.27 µM); MIC (Candida albicans [10]): 0.25 mg/L (≈ 0.816 µM); MIC (Candida albicans [11]): 0.25 mg/L (≈ 0.816 µM)
CCN(CC)CCSC(=S)N(C)CCC(Oc1ccc(C(F)(F)F)cc1)c1ccccc1 (configuration not stated)	–	–	–	–	12.5 (≈ 25.8 µM)	–	50 (≈ 103 µM)	1	50 (≈ 103 µM)	50 (≈ 103 µM)	6.25 (≈ 12.9 µM)	6.25 (≈ 12.9 µM)	24 (≈ 49.5 µM)	–	–	–
CN(CCC(Oc1ccc(C(F)(F)F)cc1)c1ccccc1)C(=S)SCCN1CCOCC1 (configuration not stated)	inactive	inactive	inactive	inactive	–	inactive	–	–	–	–	–	–	–	inactive	inactive	–
Cc1ncc([N+](=O)[O-])n1CCO [METRONIDAZOLE]	inactive	inactive	inactive	inactive	–	inactive	–	–	–	–	–	–	0.54 (≈ 3.16 µM)	inactive	inactive	–
CN(CCC(Oc1ccc(C(F)(F)F)cc1)c1ccccc1)C(=S)SCC(O)CN1CCCC1 (configuration not stated)	–	inactive	inactive	–	25 (≈ 48.8 µM)	–	50 (≈ 97.5 µM)	0.5	–	–	50 (≈ 97.5 µM)	50 (≈ 97.5 µM)	6.95 (≈ 13.6 µM)	–	–	–
CN(CCC(Oc1ccc(C(F)(F)F)cc1)c1ccccc1)CC(O)CSC(=S)N1CCCCC1 (configuration not stated)	inactive	inactive	–	inactive	–	inactive	–	–	–	25 (≈ 47.5 µM)	–	–	–	inactive	inactive	–
CN(CCC(Oc1ccc(C(F)(F)F)cc1)c1ccccc1)CC(O)CSC(=S)N1CCCCCC1 (configuration not stated)	inactive	inactive	inactive	inactive	–	inactive	–	–	–	–	–	–	–	inactive	inactive	–
CN(CCC(Oc1ccc(C(F)(F)F)cc1)c1ccccc1)C(=S)SCCN1CCCCC1 (configuration not stated)	–	–	–	–	6.25 (≈ 12.6 µM)	–	1.56 (≈ 3.14 µM)	1	3.12 (≈ 6.28 µM)	1.56 (≈ 3.14 µM)	6.25 (≈ 12.6 µM)	12.5 (≈ 25.2 µM)	13.5 (≈ 27.2 µM)	–	–	–
CNCCC(Oc1ccc(C(F)(F)F)cc1)c1ccccc1 (configuration not stated) [FLUOXETINE]	–	–	–	–	50 (≈ 162 µM)	inactive	50 (≈ 162 µM)	–	50 (≈ 162 µM)	25 (≈ 80.8 µM)	50 (≈ 162 µM)	–	28 (≈ 90.5 µM)	–	–	–
CN(C)CCSC(=S)N(C)CCC(Oc1ccc(C(F)(F)F)cc1)c1ccccc1 (configuration not stated)	–	–	–	–	6.25 (≈ 13.7 µM)	–	50 (≈ 110 µM)	1	50 (≈ 110 µM)	50 (≈ 110 µM)	12.5 (≈ 27.4 µM)	25 (≈ 54.8 µM)	52 (≈ 114 µM)	–	–	–
CN(CCC(Oc1ccc(C(F)(F)F)cc1)c1ccccc1)C(=S)SCC(O)CN1CCOCC1 (configuration not stated)	inactive	inactive	inactive	inactive	–	–	–	–	–	–	–	50 (≈ 94.6 µM)	–	inactive	inactive	–
CN(CCC(Oc1ccc(C(F)(F)F)cc1)c1ccccc1)C(=S)[S-].[Na+] (configuration not stated)	–	inactive	–	inactive	–	inactive	–	1	–	25	–	–	96	inactive	inactive	–
CN(CCC(Oc1ccc(C(F)(F)F)cc1)c1ccccc1)C(=S)SCC(O)CN1CCCCCC1 (configuration not stated)	–	–	inactive	inactive	25 (≈ 46.2 µM)	–	50 (≈ 92.5 µM)	0.5	50 (≈ 92.5 µM)	–	–	25 (≈ 46.2 µM)	> 200	–	–	–
CN1CCN(C(=S)SCC(O)CN(C)CCC(Oc2ccc(C(F)(F)F)cc2)c2ccccc2)CC1 (configuration not stated)	–	inactive	–	inactive	25 (≈ 46.2 µM)	inactive	–	1	–	12.5 (≈ 23.1 µM)	–	–	6.68 (≈ 12.3 µM)	–	inactive	–
CN(CCC(Oc1ccc(C(F)(F)F)cc1)c1ccccc1)C(=S)SCc1ccccc1 (configuration not stated)	–	inactive	inactive	inactive	–	inactive	–	1	–	–	–	–	> 200	inactive	inactive	–
CCN(CC)CC(O)CSC(=S)N(C)CCC(Oc1ccc(C(F)(F)F)cc1)c1ccccc1 (configuration not stated)	–	inactive	inactive	inactive	25 (≈ 48.6 µM)	–	50 (≈ 97.1 µM)	0.5	–	–	–	50 (≈ 97.1 µM)	> 200	–	–	–
CN(CCC(Oc1ccc(C(F)(F)F)cc1)c1ccccc1)CC(O)CSC(=S)N1CCOCC1 (configuration not stated)	inactive	inactive	inactive	–	12.5 (≈ 23.6 µM)	inactive	50 (≈ 94.6 µM)	–	–	–	25 (≈ 47.3 µM)	–	–	–	–	–
CN(CCC(Oc1ccc(C(F)(F)F)cc1)c1ccccc1)C(=S)SCCN1CCCC1 (configuration not stated)	–	–	–	–	12.5 (≈ 25.9 µM)	–	3.12 (≈ 6.46 µM)	0.05	6.25 (≈ 12.9 µM)	3.12 (≈ 6.46 µM)	25 (≈ 51.8 µM)	12.5 (≈ 25.9 µM)	14 (≈ 29 µM)	–	–	MIC (Candida albicans [5]): 3.12 mg/L (≈ 6.47 µM); MIC (Candida albicans [6]): 6.25 mg/L (≈ 12.9 µM); MIC (Candida albicans [7]): 6.25 mg/L (≈ 12.9 µM); MIC (Pichia kudriavzevii): 6.25 mg/L (≈ 12.9 µM); MIC (Candida parapsilosis [8]): 3.12 mg/L (≈ 6.47 µM); MIC (Candida albicans [9]): 6.25 mg/L (≈ 12.9 µM); MIC (Candida albicans [10]): 6.25 mg/L (≈ 12.9 µM); MIC (Candida albicans [11]): 6.25 mg/L (≈ 12.9 µM)
CCCCCCCCCc1ccc(OCCOCCOCCOCCOCCOCCOCCOCCOCCO)cc1 [NONOXYNOL 9]	–	inactive	inactive	inactive	–	inactive	50 (≈ 81.1 µM)	0.05	–	–	–	–	23 (≈ 37.3 µM)	inactive	–	–
CN1CCN(CC(O)CSC(=S)N(C)CCC(Oc2ccc(C(F)(F)F)cc2)c2ccccc2)CC1 (configuration not stated)	–	–	–	–	25 (≈ 46.2 µM)	–	50 (≈ 92.3 µM)	0.5	50 (≈ 92.3 µM)	25 (≈ 46.2 µM)	25 (≈ 46.2 µM)	25 (≈ 46.2 µM)	12 (≈ 22.2 µM)	–	–	–
CN(CCC(Oc1ccc(C(F)(F)F)cc1)c1ccccc1)CC(O)CSC(=S)N(C)Cc1ccccc1 (configuration not stated)	inactive	inactive	inactive	inactive	–	inactive	–	–	–	–	–	–	–	inactive	inactive	–
CN(CCC(Oc1ccc(C(F)(F)F)cc1)c1ccccc1)CC(O)CSC(=S)N1CCCC1 (configuration not stated)	inactive	inactive	inactive	inactive	–	inactive	–	–	–	–	–	–	–	inactive	inactive	–
